Reference: ChEMBL document CHEMBL1157006, “Cellular localization and allele-selective inhibition of mutant huntingtin protein by peptide nucleic acid oligomers containing the fluorescent nucleobase [bis-o-(aminoethoxy)phenyl]pyrrolocytosine” (Bioorg Med Chem Lett, 2009)

How the values were obtained:
[1] = Inhibition of huntingtin […] expression in human GM04281 cells with 69 CAG repeats within mutant allele by Western blotting; format: functional, cell-based; conditions: in the assay text read “17 CAG repeats within wild type allele” for “69 CAG repeats within mutant allele”
How it was run: (§1)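 Patient-derived GM04281 fibroblasts carrying both wild-type and mutant HTT alleles were exposed to PNA-peptide conjugates, at 1 µM or across a concentration series. Mutant and wild-type HTT protein were measured separately by western blot and expressed relative to untreated cells. Experiments were run in triplicate.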

[2] = Ratio of IC50 for huntingtin […] expression in human GM04281 cells with 17 CAG repeats within wild type allele to huntingtin […] expression in human GM04281 cells with 69 CAG repeats within mutant allele; format: functional
[3] = Inhibition of huntingtin […] expression in human GM04281 cells with 17 CAG repeats within wild type allele by Western blotting; format: functional, cell-based; conditions: in the assay text read “69 CAG repeats within mutant allele” for “17 CAG repeats within wild type allele”; how it was run: as §1
[4] = Inhibition of huntingtin […] expression in human GM04281 cells with 69 CAG repeats within mutant allele at 0.2 to 2 uM by Western blotting; format: functional; how it was run: as §1
[5] = Inhibition of huntingtin […] expression in human GM04281 cells with 17 CAG repeats within wild type allele at >1 uM by Western blotting; format: functional; conditions: in the assay text read “69 CAG repeats within mutant allele” for “17 CAG repeats within wild type allele”; how it was run: as §1

IC50 [1] [nM] | IC50 [3] [nM] | Compound | Ratio IC50 [2] | inhibition (INH) [4] [%] | inhibition (INH) [5] [%]
> 4000 | 970 | Cc1cn(CC(=O)N(CCNC(=O)CN(CCNC(=O)CN(CCNC(=O)CN(CCNC(=O)CN(CCNC(=O)CN(CCNC(=O)CN(CCNC(=O)CN(CCNC(=O)CN(CCNC(=O)CN(CCNC(=O)CN(CCNC(=O)CN(CCN)C(=O)Cn2cnc3c(=O)[nH]c(N)nc32)C(=O)Cn2cc3cc(-c4c(OCCN)cccc4OCCN)[nH]c3nc2=O)C(=O)Cn2cc(C)c(=O)[nH]c2=O)C(=O)Cn2cnc3c(=O)[nH]c(N)nc32)C(=O)Cn2cc3cc(-c4c(OCCN)cccc4OCCN)[nH]c3nc2=O)C(=O)Cn2cc(C)c(=O)[nH]c2=O)C(=O)Cn2cnc3c(=O)[nH]c(N)nc32)C(=O)Cn2cc3cc(-c4c(OCCN)cccc4OCCN)[nH]c3nc2=O)C(=O)Cn2cc(C)c(=O)[nH]c2=O)C(=O)Cn2cnc3c(=O)[nH]c(N)nc32)C(=O)Cn2ccc(N)nc2=O)CC(=O)NCCN(CC(N)=O)C(=O)Cn2cnc3c(=O)[nH]c(N)nc32)c(=O)[nH]c1=O |  | <50 | >50
1300 | 580 | Cc1cn(CC(=O)N(CCNC(=O)CN(CCNC(=O)CN(CCNC(=O)CN(CCNC(=O)CN(CCNC(=O)CN(CCNC(=O)CN(CCNC(=O)CN(CCNC(=O)CN(CCNC(=O)CN(CCNC(=O)CN(CCNC(=O)CN(CCN)C(=O)Cn2cnc3c(=O)[nH]c(N)nc32)C(=O)Cn2cc3cc(-c4c(OCCN)cccc4OCCN)[nH]c3nc2=O)C(=O)Cn2cc(C)c(=O)[nH]c2=O)C(=O)Cn2cnc3c(=O)[nH]c(N)nc32)C(=O)Cn2ccc(N)nc2=O)C(=O)Cn2cc(C)c(=O)[nH]c2=O)C(=O)Cn2cnc3c(=O)[nH]c(N)nc32)C(=O)Cn2cc3cc(-c4c(OCCN)cccc4OCCN)[nH]c3nc2=O)C(=O)Cn2cc(C)c(=O)[nH]c2=O)C(=O)Cn2cnc3c(=O)[nH]c(N)nc32)C(=O)Cn2ccc(N)nc2=O)CC(=O)NCCN(CC(N)=O)C(=O)Cn2cnc3c(=O)[nH]c(N)nc32)c(=O)[nH]c1=O |  |  | 

The next lines start with the compound.

Compound | IC50 [1] [nM] | IC50 [3] [nM] | Ratio IC50 [2] | inhibition (INH) [4] [%] | inhibition (INH) [5] [%]
Cc1cn(CC(=O)N(CCNC(=O)CN(CCNC(=O)CN(CCNC(=O)CN(CCNC(=O)CN(CCNC(=O)CN(CCNC(=O)CN(CCNC(=O)CN(CCNC(=O)CN(CCNC(=O)CN(CCNC(=O)CN(CCNC(=O)CN(CCN)C(=O)Cn2cnc3c(=O)[nH]c(N)nc32)C(=O)Cn2ccc(N)nc2=O)C(=O)Cn2cc(C)c(=O)[nH]c2=O)C(=O)Cn2cnc3c(=O)[nH]c(N)nc32)C(=O)Cn2ccc(N)nc2=O)C(=O)Cn2cc(C)c(=O)[nH]c2=O)C(=O)Cn2cnc3c(=O)[nH]c(N)nc32)C(=O)Cn2ccc(N)nc2=O)C(=O)Cn2cc(C)c(=O)[nH]c2=O)C(=O)Cn2cnc3c(=O)[nH]c(N)nc32)C(=O)Cn2ccc(N)nc2=O)CC(=O)NCCN(CC(N)=O)C(=O)Cn2cnc3c(=O)[nH]c(N)nc32)c(=O)[nH]c1=O | > 2000 | 470 | >4 |  | 
Cc1cn(CC(=O)N(CCNC(=O)CN(CCNC(=O)CN(CCNC(=O)CN(CCNC(=O)CN(CCNC(=O)CN(CCNC(=O)CN(CCNC(=O)CN(CCNC(=O)CN(CCNC(=O)CN(CCNC(=O)CN(CCNC(=O)CN(CCN)C(=O)Cn2cnc3c(=O)[nH]c(N)nc32)C(=O)Cn2cc3cc(-c4c(OCCN)cccc4OCCN)[nH]c3nc2=O)C(=O)Cn2cc(C)c(=O)[nH]c2=O)C(=O)Cn2cnc3c(=O)[nH]c(N)nc32)C(=O)Cn2cc3cc(-c4c(OCCN)cccc4OCCN)[nH]c3nc2=O)C(=O)Cn2cc(C)c(=O)[nH]c2=O)C(=O)Cn2cnc3c(=O)[nH]c(N)nc32)C(=O)Cn2cc3cc(-c4c(OCCN)cccc4OCCN)[nH]c3nc2=O)C(=O)Cn2cc(C)c(=O)[nH]c2=O)C(=O)Cn2cnc3c(=O)[nH]c(N)nc32)C(=O)Cn2cc3cc(-c4c(OCCN)cccc4OCCN)[nH]c3nc2=O)CC(=O)NCCN(CC(N)=O)C(=O)Cn2cnc3c(=O)[nH]c(N)nc32)c(=O)[nH]c1=O | > 4000 | 2600 |  |  | 
Cc1cn(CC(=O)N(CCNC(=O)CN(CCNC(=O)CN(CCNC(=O)CN(CCNC(=O)CN(CCNC(=O)CN(CCNC(=O)CN(CCNC(=O)CN(CCNC(=O)CN(CCNC(=O)CN(CCNC(=O)CN(CCNC(=O)CN(CCN)C(=O)Cn2cnc3c(=O)[nH]c(N)nc32)C(=O)Cn2ccc(N)nc2=O)C(=O)Cn2cc(C)c(=O)[nH]c2=O)C(=O)Cn2cnc3c(=O)[nH]c(N)nc32)C(=O)Cn2ccc(N)nc2=O)C(=O)Cn2cc(C)c(=O)[nH]c2=O)C(=O)Cn2cnc3c(=O)[nH]c(N)nc32)C(=O)Cn2cc3cc(-c4c(OCCN)cccc4OCCN)[nH]c3nc2=O)C(=O)Cn2cc(C)c(=O)[nH]c2=O)C(=O)Cn2cnc3c(=O)[nH]c(N)nc32)C(=O)Cn2ccc(N)nc2=O)CC(=O)NCCN(CC(N)=O)C(=O)Cn2cnc3c(=O)[nH]c(N)nc32)c(=O)[nH]c1=O | 1860 | 710 |  |  | 
Cc1cn(CC(=O)N(CCNC(=O)CN(CCNC(=O)CN(CCNC(=O)CN(CCNC(=O)CN(CCNC(=O)CN(CCNC(=O)CN(CCNC(=O)CN(CCNC(=O)CN(CCNC(=O)CN(CCNC(=O)CN(CCNC(=O)CN(CCN)C(=O)Cn2cnc3c(=O)[nH]c(N)nc32)C(=O)Cn2cc3cc(-c4c(OCCN)cccc4OCCN)[nH]c3nc2=O)C(=O)Cn2cc(C)c(=O)[nH]c2=O)C(=O)Cn2cnc3c(=O)[nH]c(N)nc32)C(=O)Cn2ccc(N)nc2=O)C(=O)Cn2cc(C)c(=O)[nH]c2=O)C(=O)Cn2cnc3c(=O)[nH]c(N)nc32)C(=O)Cn2ccc(N)nc2=O)C(=O)Cn2cc(C)c(=O)[nH]c2=O)C(=O)Cn2cnc3c(=O)[nH]c(N)nc32)C(=O)Cn2ccc(N)nc2=O)CC(=O)NCCN(CC(N)=O)C(=O)Cn2cnc3c(=O)[nH]c(N)nc32)c(=O)[nH]c1=O | 1680 | 540 |  |  | 
